Screens as filed in PubChem BioAssay.
MIN6 prolif-1: inducers of beta-cell replication in MIN6 cells | MIN6 cells proliferation, ATPlite luminescence, 48 h; cells starved in 0.2% serum; 100% = growth in 10% serum | proliferation, % at 10 µM | AID 2380 | 330,000 tested, 0.29% active;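 active = compounds whose signal lies at least 3.5 SD above the mean of all wells on their plate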
MPTP block: permeability transition pore inhibition; isolated mouse mitochondria, Ca2+ swelling absorbance, 30 min; inhibition, % at 10 µM; 360,000 tested, 1.4% active; AID 602449;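 active = inhibition of 50% or more, scaled per plate between neutral and stimulator controls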
hiPSC survival: enhancers of human iPSC single-cell survival; 360,000 tested, 0.044% active; hiPSC single-cell survival, ATPlite luminescence; 100% = ROCK inhibitor wells, 0% = DMSO; survival enhancement, % at 20 µM; in the data active = survival enhancement above about 18%;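 note: cells exposed to compounds for 16 hours before the ATP read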
Granule exo inh: lytic granule exocytosis inhibition; TALL-104 LAMP-1 surface exposure, flow cytometry; cells stimulated with thapsigargin and PMA; inhibition, % at 10 µM; 360,000 tested, 0.66% active; AID 651702;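 active = inhibition above about 55%, limit read from the data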
UBC13 inh: blocks human UBC13 polyubiquitin chain formation | AID 485273 | 330,000 tested, 0.47% active | P61088 | TR-FRET | inhibition, % at 20 µM; in the data active = inhibition above about 45%, passing the limit was not always enough
Target sequence (P61088 whole entry, looked up): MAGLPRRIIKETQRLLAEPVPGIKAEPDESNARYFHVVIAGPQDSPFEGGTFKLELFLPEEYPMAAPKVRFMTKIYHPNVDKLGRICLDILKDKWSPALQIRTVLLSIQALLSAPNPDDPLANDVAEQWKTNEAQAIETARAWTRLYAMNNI
Apaf-1 inh: blocks human Apaf-1 apoptosome activity; O14727; reconstituted apoptosome caspase-3 activity, DEVD-Rh110 fluorescence; inhibition, % at 20 µM; 330,000 tested, 0.71% active; AID 489030; active = inhibition of at least 40% at 20 µM
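Material: reconstituted apoptosome with Apaf-1, cytochrome c, caspase-9, procaspase-3, dATP. Technique: Rh110 fluorescence intensity. Buffer or medium: pH 7.5 Hepes buffer with CHAPS, BSA, DTT. Times: 30 min plus 50 min, RT.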
MIN6 prolif-2: confirmation of inducers of beta-cell replication in MIN6 cells; AID 463095; shares compounds with MIN6 prolif-1; MIN6 beta-cell proliferation, ATPlite luminescence, 48 h; cells kept in 0.2% serum; scaled between 0.2% and 10% serum; 920 tested, under 10 active; proliferation increase, % at 50 µM;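 active = proliferation increase above 40% at any of the four tested concentrations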
Numbers stand for hits; . = inactive; / = no result given. Compounds with a hit are over-represented: about 3% of the library has one in this group of screens.

SMILES	MIN6 prolif-1	MPTP block	hiPSC survival	Granule exo inh	UBC13 inh	Apaf-1 inh	MIN6 prolif-2
CCC(C)Nc1nc(N)c([N+](=O)[O-])c(NCc2ccccc2)n1 (configuration not stated)	6.2	.	.	.	.	.	.
C=CCOn1c(=O)c(-c2ccc(F)cc2)[n+]([O-])c2ccccc21	11	.	.	.	.	.	.
c1csc(Cc2nn3c(-c4ccncc4)nnc3s2)c1	7.3	.	.	.	.	78	.
O=C(CCNS(=O)(=O)c1ccccc1F)OCc1ccccc1Cl	.	.	.	.	.	.	/
COc1ccc(S(=O)(=O)Nc2cccc(S(=O)(=O)N3CCCCC3)c2)cc1	.	.	.	.	.	.	/
N#Cc1nc(-c2ccco2)oc1NCc1ccccc1Cl	4.6	.	.	.	.	.	.
COc1ccccc1N1CCN(S(=O)(=O)CCNC(=O)c2ccccc2Br)CC1	.	.	.	.	.	.	/
Cc1cc([N+](=O)[O-])nn1CCCC(=O)Nc1c(C)n(C)n(-c2ccccc2)c1=O	.	.	.	.	.	.	/
OCC[C@@H]1C[C@@H](O)[C@H](O)[C@]2(CCCc3ccccc3O2)O1	14	.	.	.	.	.	.
Cc1c(Cl)ccc2c(C(N)=O)cc(-c3ccccn3)nc12	.	.	.	.	.	.	/
CCc1cc2c(cc3c(=O)n(CC(=O)N4CCN(C)CC4)ncn32)s1	.	.	.	.	.	.	/
Cc1cccc(NC(=S)N(CCc2nc3cc(C)c(C)cc3[nH]2)Cc2cccnc2)c1	4.8	.	.	.	.	.	.
COc1ccccc1Nc1ccncc1[N+](=O)[O-]	8.1	.	.	.	.	.	.
CCN(c1ccccc1)S(=O)(=O)c1ccc(Cl)c(NC(=O)COC(=O)c2ccc(O)cc2)c1	.	.	.	.	.	.	/
c1cc(-c2nnc3sc(C4CCCCC4)nn23)ccn1	9.0	.	.	.	.	.	.
CCOc1ccc(NC(=O)CSc2ccc3nnc(-c4cccnc4)n3n2)cc1	.	.	.	.	.	.	/
CC(=O)c1cccc(NC(=O)Nc2cccnc2)c1	7.9	.	.	.	.	.	.
N#CC(c1ccccn1)c1ncc(C(F)(F)F)cc1Cl (configuration not stated)	8.3	.	.	.	.	.	.
Cc1ccc(S(=O)(=O)C(C#N)c2nc3ccccc3nc2N2CCN(C)CC2)cc1C (configuration not stated)	.	.	.	.	.	.	/
COC(=O)c1ccc(Nc2cc(C)nc3ccc(C)cc23)cc1	.	.	.	.	.	.	/
Cc1ccc(S(=O)(=O)N2CCCC2)cc1C(=O)NCC(C)(C)N1CCOCC1	.	.	.	.	.	.	/
COc1ccc(C(=O)NCCCNC(=O)c2cnccn2)cc1Br	9.2	.	.	.	.	.	.
C/C1=C\CCC2C(/C=C(\C)CC1)OC(=O)C2CN1CCCCC1 (configuration not stated)	.	.	.	.	.	.	/
CC1(C)CCC(=O)N2CC[C@H]3c4cc5ccccc5nc4C[C@@H]1[C@H]32	/	.	.	.	/	/	/
O=C1CCCc2ccccc2N1Cc1cccc(F)c1	.	.	.	.	.	.	/
SMILES	MIN6 prolif-1	MPTP block	hiPSC survival	Granule exo inh	UBC13 inh	Apaf-1 inh	MIN6 prolif-2
Cn1nccc1C(=O)N1CCN(c2ccccc2F)CC1	.	.	.	.	.	.	/
COc1cccc2nc3c(C(=O)NCCN(C)C)cccc3cc12	/	.	.	.	/	/	/
COC(=O)c1ccc(OC)c(OC2CCCC2)c1	6.6	.	.	.	.	.	.
O=C(NC1CCCC1)C1CCCN(S(=O)(=O)c2cccc3cccnc23)C1 (configuration not stated)	9.5	.	.	.	.	.	.
Cc1[nH][nH]c(=O)c1C(c1ccc(-c2ccccc2C(=O)O)o1)c1c(C)[nH][nH]c1=O	/	.	.	.	/	/	/
C[C@H](CO)N1C[C@H](C)[C@@H](CN(C)Cc2ccncc2)Oc2c(NC(=O)C3CC3)cccc2C1=O	.	.	.	.	.	.	/
O=C(NCCc1ccccc1)C1Cc2c(-c3ccccc3)ccnc2O1 (configuration not stated)	/	.	.	.	/	/	/
COc1ccc2c(c1OC)C(=O)OC2	.	.	.	.	.	.	/
CCOC(=O)c1ccc(NC(=O)CC2SC3=NCCN3C2=O)cc1 (configuration not stated)	5.8	.	.	.	.	.	.
O=C(O)c1c[nH]c2ccc(F)cc2c1=O	6.8	.	.	.	.	.	.
CCCCn1c(-c2nonc2N)nc2ccccc21	8.1	.	.	.	.	.	.
N#CCc1ccc(Oc2ncccn2)cc1	8.4	.	.	.	.	.	.
COc1ccc(S(=O)(=O)c2cnc3ccc(OC)cc3c2N2CCC3(CC2)OCCO3)cc1	.	.	.	.	.	.	/
CCOc1ccc(C(=O)NCC(=O)OCCCC(=O)c2ccc(F)cc2)cc1OCC	14	.	.	.	.	.	.
CCN(CC)C(=S)SCC(=O)c1c(C)[nH]c2ccccc12	0.0	.	.	.	.	.	.
N=c1n(CCN2CCOCC2)c2ccccc2n1CC(O)COc1ccccc1 (configuration not stated)	.	.	.	.	.	.	/
C/C(=N/Nc1ccc(C(=O)c2c(C)cc3ccccn23)cc1[N+](=O)[O-])c1ccc(O)cc1	/	.	.	.	/	/	/
CNC(=S)N(CCc1c(C)[nH]c2ccc(C)cc12)Cc1cccnc1	13	.	.	.	.	.	.
CCSC1=C(C#N)C2(CCCCC2)C(C#N)=C(N)N1	.	.	.	.	.	.	/
CCOC(=O)c1sc(NC(C)=O)cc1C	.	.	.	.	.	.	/
CCN(CC(=O)NCc1ccc(F)cc1)C(=O)CN1CCN(c2ccc(OC)cc2)CC1	.	.	.	.	.	.	/
COC(C[C@@H]1O[C@H]1C(=O)[C@@H](C)OCc1ccccc1)OC	.	.	.	.	.	.	/
CCOc1ccc(Nc2nc(C)cc(C)c2C#N)cc1	6.3	.	.	.	.	.	.
COC(CN(C)C(=O)C1CCCN(S(=O)(=O)c2ccc3c(c2)oc(=O)n3C)C1)OC (configuration not stated)	.	.	.	.	.	.	/
COc1ccc(Cn2c(C3CC3)nc3ccc(NC(=O)c4ccco4)cc3c2=O)cc1	5.5	.	.	.	.	.	.
CC(C)n1cc(/C=N/Nc2ccc(C(=O)O)cc2)c2ccccc21	.	.	.	.	.	.	/
Cc1ccc(OC(C)C(=O)Nc2ccc3c(c2)n(C)c(=O)n3C)cc1C (configuration not stated)	7.8	.	.	.	.	.	.
